Data from ChEMBL document CHEMBL4321880 (J Med Chem, 2020).

Columns and labels:
CYP3A5 = CYP3A5 (Homo sapiens, UniProt P20815); test: Inhibition of human recombinant CYP3A5 expressed in supersomes assessed as decrease in formation of D-luciferin at 1.89 uM using luciferin-IPA as substrate incubated for 10 mins in presence of NADPH by P450-Glo luminescence assay relative to control; conditions: probe luciferin-IPA
ASPC1 [1] = test: Increase in CYP3A4 expression in CRISPR/Cas9-mediated CYP3A5 knock-out and doxycycline-induced CYP3A4 overexpressing human AsPC1 cells at 1 uM after 24 hrs by Western blot analysis; format: ADME, cell-based; conditions: aspc1, 24 h
In short: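 Overexpression was induced with 100 ng/mL doxycycline. […] Blots were probed with anti-CYP3A4 K03 (also detects CYP3A5) and β-actin, with infrared dye secondaries. Bands were normalized to actin across triplicate gels, with DMSO set as 1.0.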

ASPC1 [2] = test: Cytotoxicity against wild type human AsPC1 cells assessed as cell growth; format: cell-based
In short: (§1)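 Cells seeded at 10,000/well. Dox-inducible lines were induced with 100 ng/mL doxycycline, then treated 24 h later with compound at 16 two-fold dilutions (0.0003–10 μM) plus 5 μM midazolam, in 0.66% DMSO final, for 24 h. Phase-contrast confluence imaging followed. Values were normalized to six 0.66% DMSO replicates and fitted with a three-parameter log(inhibitor) vs response curve.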

ASPC1 [3] = test: Cytotoxicity against lentiviral pLVX-TRE3G-ZsGreen1-CYP3A5 transduced wild type human AsPC1 cells overexpressing CYP3A5 assessed as cell growth; format: ADME, cell-based; in short: as §1
ASPC1 [4] = test: Cytotoxicity against doxycycline-induced CYP3A5 overexpressing wild type human AsPC1 cells assessed as cell growth; format: ADME, cell-based; in short: as §1
ASPC1 [5] = test: Cytotoxicity against CRISPR/Cas9-mediated CYP3A5 knock-out and lentiviral pLVX-TRE3G-ZsGreen1-CYP3A4 transduced human AsPC1 cells overexpressing CYP3A4 assessed as cell growth; format: ADME, cell-based; in short: as §1
ASPC1 [6] = test: Cytotoxicity against CRISPR/Cas9-mediated CYP3A5 knock-out human AsPC1 cells assessed as cell growth; format: ADME, cell-based; in short: as §1
ASPC1 [7] = test: Cytotoxicity against CRISPR/Cas9-mediated CYP3A5 knock-out and doxycycline-induced CYP3A4 overexpressing human AsPC1 cells assessed as cell growth; format: ADME, cell-based; in short: as §1
ASPC1 [8] = test: Cytotoxicity against CRISPR/Cas9-mediated CYP3A5 knock-out and lentiviral pLVX-TRE3G-ZsGreen1-CYP3A5 transduced human AsPC1 cells overexpressing CYP3A5 assessed as cell growth; format: ADME, cell-based; in short: as §1
ASPC1 [9] = test: Cytotoxicity against CRISPR/Cas9-mediated CYP3A5 knock-out and doxycycline-induced CYP3A5 overexpressing human AsPC1 cells assessed as cell growth; format: ADME, cell-based; in short: as §1
Cytochrome P450 3A5 [10] = molecular target: T1, Cytochrome P450 3A5 (Homo sapiens, UniProt P20815); test: Binding affinity to heme in His-tagged CYP3A5 (unknown origin) expressed in Escherichia coli DH5alpha assessed as formation of five-coordinate ferric heme iron by measuring type 1 Soret shift from 417 nm (low spin) to 395 nm (high spin) by UV-vis spectrophotometric titration analysis
In short: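 Purified recombinant His-tagged CYP3A5 titrated with successive ligand additions until heme absorbance stopped changing. The ligand-free spectrum was subtracted to give difference spectra. Peak-minus-trough values were plotted against ligand concentration and fitted to a binding equation for Kd. Wavelength pairs: ΔA 386–418 nm for the type I shift; ΔA 432–410 nm for the type II shift.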

Cytochrome P450 3A5 [11] = molecular target: T1, Cytochrome P450 3A5; test: Binding affinity to His-tagged CYP3A5 (unknown origin) expressed in Escherichia coli DH5alpha assessed as five-coordinate HS ferric heme iron state formation with displacement of distal water ligand by EPR spectroscopy
In short: (§2)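 Continuous-wave X-band EPR of purified recombinant enzyme, alone and in complex with ligand. Spectra were compared against the ligand-free form.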

Cytochrome P450 3A4 = Cytochrome P450 3A4 (Homo sapiens, UniProt P08684); test: Binding affinity to His-tagged CYP3A4 (unknown origin) expressed in Escherichia coli DH5alpha assessed as induction of HS formation by EPR spectroscopy; format: ADME; in short: as §2
Cytochrome P450 3A4, sequence (P08684 whole entry): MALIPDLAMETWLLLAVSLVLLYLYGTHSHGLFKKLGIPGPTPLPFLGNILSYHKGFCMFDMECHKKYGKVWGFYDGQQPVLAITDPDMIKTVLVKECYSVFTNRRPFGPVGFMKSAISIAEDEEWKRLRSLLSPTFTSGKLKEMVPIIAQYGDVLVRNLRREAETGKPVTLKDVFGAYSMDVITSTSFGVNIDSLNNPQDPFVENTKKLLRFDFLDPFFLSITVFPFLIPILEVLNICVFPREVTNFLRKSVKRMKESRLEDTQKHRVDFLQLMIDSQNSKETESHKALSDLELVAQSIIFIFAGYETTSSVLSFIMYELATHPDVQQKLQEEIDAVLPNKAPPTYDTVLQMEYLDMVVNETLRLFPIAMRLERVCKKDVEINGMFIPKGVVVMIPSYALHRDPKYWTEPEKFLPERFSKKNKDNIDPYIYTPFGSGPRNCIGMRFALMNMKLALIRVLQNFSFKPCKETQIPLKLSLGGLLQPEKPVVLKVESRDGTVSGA

T1 sequence (P20815 whole entry): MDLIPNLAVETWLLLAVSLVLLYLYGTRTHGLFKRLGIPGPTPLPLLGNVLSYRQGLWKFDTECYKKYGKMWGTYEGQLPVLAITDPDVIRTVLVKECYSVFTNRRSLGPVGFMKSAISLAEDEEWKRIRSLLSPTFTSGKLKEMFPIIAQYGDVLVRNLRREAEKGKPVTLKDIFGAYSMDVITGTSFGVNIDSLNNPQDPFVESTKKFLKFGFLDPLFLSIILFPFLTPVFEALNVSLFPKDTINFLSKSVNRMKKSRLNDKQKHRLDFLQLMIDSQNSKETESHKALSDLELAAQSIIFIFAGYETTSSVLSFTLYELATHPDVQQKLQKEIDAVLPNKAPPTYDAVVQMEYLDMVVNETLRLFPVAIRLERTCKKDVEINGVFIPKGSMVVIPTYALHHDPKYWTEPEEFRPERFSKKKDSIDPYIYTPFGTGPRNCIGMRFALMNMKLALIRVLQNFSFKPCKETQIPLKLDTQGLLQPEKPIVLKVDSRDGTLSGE
CYP3A5, sequence (P20815 whole entry): as above

CC(=O)N1CCN(c2ccc(OCC3COC(Cn4ccnc4)(c4ccc(Cl)cc4Cl)O3)cc2)CC1 (stereo not drawn) [KETOCONAZOLE]
inhibition at 10 min, 1.89 µM (CYP3A5): 100%
Activity (ASPC1 [1]): Active
Activity (ASPC1 [2]): Non-Toxic
Activity (ASPC1 [3]): Non-Toxic
Activity (ASPC1 [4]): Non-Toxic
Activity (ASPC1 [5]): Non-Toxic
Activity (ASPC1 [6]): Non-Toxic
Activity (ASPC1 [7]): Non-Toxic
Activity (ASPC1 [8]): Non-Toxic
Activity (ASPC1 [9]): Non-Toxic

Cc1ncc2n1-c1ccc(Cl)cc1C(c1ccccc1F)=NC2 [MIDAZOLAM]
Activity (Cytochrome P450 3A5 [10]): Active
Activity (Cytochrome P450 3A5 [11]): Active
Activity (Cytochrome P450 3A4): Active
